# Xi reactivation – activators of inactive X chromosome reactivation, primary screen, imaging, XiGFP fibroblasts, GFP high-content imaging, set 2 | XiGFP mouse fibroblasts, % GFP-positive cells imaging, 3 d; cells co-treated with 5-aza-dC sensitizer; scaled so ellipticine positive control = 100% | activation, % at 7.58 µM | actives 0.055% (n = 360,000) | AID 743238, 2013;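 active means mean normalized replicate activation at least 10% and every replicate at or above 10%; inconclusive means only one of the two criteria met; inactive means mean below 10% and not all replicates reach 10%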;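 further: 0% = median of on-plate neutral control wells and 100% = ellipticine 6 µM median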
#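 assay system = SV40-immortalized XiGFP fibroblast cells, line 68-5-11 | buffer or medium = DMEM plus 5-aza-dC sensitizer | doses = single-point pinned compound dosing | times = 3-day compound exposure, then 15 min fixation at room temperature | benchmarks = positive control ellipticine, 6 µM final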
# RAD54 inh – inhibitors of human RAD54 branch migration, primary screen, biochemical, fluorescence, single point. DNA repair and recombination protein RAD54-like (Homo sapiens), Q92698. RAD54 Holliday junction branch migration, FAM/BHQ fluorescence. inhibition, % at 10.4 µM. actives 0.14% (n = 360,000). AID 602329, 2012;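 active means mean normalized replicate activity at least 40 and at least half of replicates scoring 40 or more; inconclusive means only one of the two criteria met; inactive means mean below 40 and under half of replicates reaching 40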;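 further: 0% = median of neutral control wells and 100% = median of positive control wells; inhibitors cause a drop in the FAM fluorescence signal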
# Target sequence (Q92698 whole entry, looked up): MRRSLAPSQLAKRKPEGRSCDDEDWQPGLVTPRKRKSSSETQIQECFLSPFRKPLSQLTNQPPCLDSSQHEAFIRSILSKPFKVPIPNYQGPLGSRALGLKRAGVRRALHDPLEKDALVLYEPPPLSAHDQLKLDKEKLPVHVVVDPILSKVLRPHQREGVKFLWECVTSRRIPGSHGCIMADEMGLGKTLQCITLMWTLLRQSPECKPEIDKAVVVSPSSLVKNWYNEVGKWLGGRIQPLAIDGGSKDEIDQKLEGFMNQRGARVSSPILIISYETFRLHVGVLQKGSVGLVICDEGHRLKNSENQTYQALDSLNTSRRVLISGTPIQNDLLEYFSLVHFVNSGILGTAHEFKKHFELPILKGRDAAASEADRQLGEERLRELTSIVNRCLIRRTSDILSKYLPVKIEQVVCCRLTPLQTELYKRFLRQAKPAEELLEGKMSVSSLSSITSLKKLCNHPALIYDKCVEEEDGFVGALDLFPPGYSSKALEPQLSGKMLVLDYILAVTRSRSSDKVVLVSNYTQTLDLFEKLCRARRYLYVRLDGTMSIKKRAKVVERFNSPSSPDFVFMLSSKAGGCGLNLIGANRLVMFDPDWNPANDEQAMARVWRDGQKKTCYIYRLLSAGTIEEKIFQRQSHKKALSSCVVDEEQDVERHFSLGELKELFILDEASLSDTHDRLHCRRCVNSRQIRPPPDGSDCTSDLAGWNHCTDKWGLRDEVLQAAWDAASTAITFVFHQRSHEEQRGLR
# CASP6 VEID inh – human caspase-6 inhibitors, primary screen, biochemical, VEID-R110 fluorescence, single point, set 2; actives 0.53% (n = 350,000); P55212; inhibition, % at 12.5 µM; purified caspase-6, Z-VEID-R110 cleavage fluorescence; AID 686996, 2013;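 active means mean inhibition across replicates at least about 35%, with every replicate also reaching that limit, limit read from the data; inconclusive means only one of the two criteria met; inactive means neither criterion met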;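 further: 0% = median of neutral control wells and 100% = no fluorescence left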
# RAD52 inh – RAD52 DNA annealing inhibitors, primary screen, biochemical, FRET, single point, set 2; DNA repair protein RAD52 homolog (Homo sapiens), P43351; actives 0.46% (n = 360,000); recombinant RAD52 DNA annealing, FRET fluorescence; inhibition, % at 18.7 µM;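 active means every replicate showing at least 50% inhibition; inconclusive means mean inhibition at least 50% but not in every replicate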
# S100A4 MyoIIA – inhibitors of S100A4-myosin IIA peptide binding, primary screen, biochemical, fluorescence polarization, TAMRA-MyoIIA peptide. inhibition, % at 10.7 µM. actives 0.14% (n = 360,000). AID 652163, 2013. Protein S100-A4 (Homo sapiens), P26447;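 active means mean inhibition of at least 70% across replicates, with every replicate also reaching that level; inconclusive means mean inhibition reaches 70% but some replicates fall short; inactive means mean inhibition below 70%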
#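 Material: S100A4 monomer (human). Medium: Calcium-containing HEPES buffer, pH 7.2. Probe or stimulus: labelled myosin peptide probe, 5 nM. Compound dosing: one concentration per compound. Timing: polarization read 5 min after assay mix addition, stable 5–60 min. Benchmarks: DMSO as neutral control, TFP as positive control.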
# MLL AF4-AF9 inh – inhibitors of AF4 peptide binding to AF9, primary screen, biochemical, AlphaScreen, biotin-AF4 peptide, FLAG-AF9, single point | AID 651704, 2012 | actives 0.47% (n = 350,000) | inhibition, % at 10 µM;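 active means every replicate reaching a set inhibition limit, whatever the replicate mean, cut at about 25% in these data; inconclusive means mean inhibition reaches that limit but some replicates miss it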;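 further: 0% = plate neutral control median and 100% = total signal loss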
# Active calls of the source: *; ? = inconclusive; · = not tested or not shown. Sampled rows, rich in hits. Any-hit rate of the full collection: about 1.3%.
SMILES,Xi reactivation,RAD54 inh,CASP6 VEID inh,RAD52 inh,S100A4 MyoIIA,MLL AF4-AF9 inh
O=C(N/N=C/c1sc(N2CCOCC2)nc1-c1ccccc1)c1ccccc1Cl,0.0,-0.1,·,-17.5,-5.6,-2.7
COCCN=c1scc(-c2cccs2)n1/N=C/c1ccc(O)c(O)c1O,0.0,·,15.4,-13.0,-0.3,53.3*
COc1ccc2c3c(n(C)c2c1)[C@H](CO)N(Cc1ccncc1)CC31CCN(C(=O)C2CCCCC2)CC1,0.1,·,-1.4,-96.9,1.9,30.6*
CC1CCc2c(c3ccccc3n2C(=O)CCl)C1 (stereo not given),0.0,7.6,95.7*,-1.3,8.2,4.0
C[C@@H](NC(=O)C[C@@H]1C[C@H]2c3cc(NC(=O)C4CCOCC4)ccc3O[C@H]2[C@@H](CO)O1)c1ccccc1,0.0,1.3,4.3,0.8,-4.2,-0.6
COc1ccc(N2CCN(CC(O)COC(c3ccc(F)cc3)c3ccc(F)cc3)CC2)cc1 (stereo not given),0.0,13.6,1.1,-4.9,2.9,27.1*
NS(=O)(=O)c1ccc(CCNC(=O)CCS(=O)(=O)c2ccc(Br)cc2)cc1,0.1,-4.5,79.3*,-7.7,-11.2,-9.0
CCC(=O)N(C)C[C@H]1Oc2cc(C#CCC(C)C)ccc2S(=O)(=O)N([C@@H](C)CO)C[C@H]1C,-1.1,-13.1,-1.8,4.8,-25.6,-1.8
COc1ccc(NC(=O)Nc2ccc3c(c2)C(=O)N([C@H](C)CO)C[C@@H](C)[C@H](CN(C)C(=O)NC2CCCCC2)OCCCC[C@@H](C)O3)cc1,0.0,2.1,-0.5,-2.2,-10.4,3.3
O=C1C=C(Nc2ccccc2O)c2ccccc2C1=O,·,-11.9,41.4*,-18.2,2.5,16.5
CC(C)NC(=O)Nc1ccc2c(c1)C(=O)N([C@H](C)CO)C[C@H](C)[C@@H](CN(C)C(=O)Nc1ccc(F)cc1)OCCCC[C@@H](C)O2,0.1,2.4,-0.5,-11.1,-10.3,-3.1
CCCn1c2ccc(C)cc2c2nnc(SCCN3CCOCC3)nc21,0.6,-7.5,-2.6,18.6,0.1,2.3
CN=c1scc(-c2ccc(F)cc2)n1/N=C/c1ccc(O)c(O)c1,0.8,·,20.7,0.4,7.4,58.7*
CN(C)CC(=O)N1CCCCN2[C@@H](CO)[C@H](c3ccc(/C=C/c4ccccc4)cc3)[C@@H]2C1,-0.1,30.7,-0.4,68.8*,-24.8,-2.1
N#Cc1cccc(-c2ccc(C3[C@H]4CNC[C@@H]3N4Cc3ccc4c(c3)OCO4)cc2)c1 (stereo not given in full),0.1,·,-5.9,3.6,11.1,-2.5
CC(C)C[C@@H]1CN(CCCC[C@H]2CNC(=O)C(=O)N2CCC2CCCCC2)C(=O)C(=O)N1Cc1ccccc1,-0.1,·,2.5,5.8,3.3,1.8
Brc1ccc(N/N=C(/N=Nc2nn[nH]n2)c2ccccc2)cc1,0.3,·,18.6,-10.9,2.8,41.2*
CC(C)NC(=O)N(C)C[C@@H]1Oc2cc(C3=CCCC3)ccc2S(=O)(=O)N([C@H](C)CO)C[C@@H]1C,-0.9,2.9,2.6,-11.8,1.7,-8.2
COc1cccc(-c2ccc([C@H]3[C@H](CO)N4CCCCN(CC5CC5)C[C@@H]34)cc2)c1,0.0,12.9,-0.5,-10.0,127.2*,7.0
CCc1nc(N2[C@H](CO)[C@H](c3ccccc3-c3ccc(F)cc3)[C@@H]2C#N)sc1C,0.0,·,-4.3,60.3*,-0.1,1.8
CCOC(=O)CCCCC(=O)c1[nH]c(=O)[nH]c1CSCCO,·,14.8,-4.6,3.1,-0.3,76.7*
CC(=O)Nc1ccc2c(c1)C(=O)N(C)[C@H]1CC[C@@H](CC(=O)Nc3cn(C)nc3C)O[C@@H]1CO2,0.0,-4.5,-1.0,-1.4,-2.5,1.1
CSc1cccc(NC(=O)C2CCN(S(=O)(=O)c3ccc4c(c3)NC(=O)CO4)CC2)c1,0.1,13.6,2.4,-9.7,85.8*,4.1
NC(=S)N=Nc1c(O)cc(O)c2[nH]c(=O)ccc12,0.0,·,92.5*,-52.5,-3.1,5.5
CC(C)OC(=O)c1ccc(NCc2cc(O)ccc2O)cc1,1.0,·,-3.9,0.3,1.3,8.4
SMILES,Xi reactivation,RAD54 inh,CASP6 VEID inh,RAD52 inh,S100A4 MyoIIA,MLL AF4-AF9 inh
CN(C)C(=O)c1cccc(-c2ccc3c(c2)[C@@H]2[C@@H](CCN2Cc2ccccc2F)[C@@H](CO)N3)c1,0.2,-23.1,·,·,·,·
Cc1noc(C)c1S(=O)(=O)Nc1ccc2c(c1)C(=O)N([C@@H](C)CO)C[C@@H](C)[C@H](CN(C)Cc1ccc(Cl)c(Cl)c1)OCCCC[C@@H](C)O2,0.0,-7.2,77.5*,-19.9,0.8,5.0
CCOC(=O)C1=C(C)NC(C)=C(C(=O)OCC)C1C(=O)OCC(=O)NC(C)c1ccccc1 (stereo not given),2.3,-8.0,46.4*,-12.4,-4.6,-2.5
COc1cccc(OC)c1C(=O)Nc1sc2c(c1C(N)=O)CCN(Cc1ccccc1)C2,-0.2,-6.8,-3.4,-140.7,-7.3,10.4
COCC#Cc1ccc([C@H]2[C@H](CO)N3C(=O)CN(C(=O)c4ccncc4)C[C@@H]23)cc1,0.1,·,1.8,0.7,-2.7,-4.0
O=C1C2=C(c3ccccc31)[N+](=O)C1CCCCC1N2[O-] (stereo not given),·,7.8,·,·,·,·
COc1ccc(NC(=O)N2CCCCN3[C@@H](CO)[C@H](c4ccc(-c5ccccc5F)cc4)[C@@H]3C2)cc1,0.0,3.8,1.9,60.0*,0.9,-2.3
C[C@H](NC(=O)C[C@@H]1CC[C@@H]2[C@H](COC[C@@H](O)CN2C(=O)Nc2cccc(F)c2)O1)c1ccccc1,-0.1,0.2,-0.7,13.9,12.1,-1.8
CCOC(=O)c1cnc2ccc(OC)cc2c1Nc1ccc2c(c1)OCCO2,·,9.4,·,·,·,·
O=C(C[C@H]1CC[C@H]2[C@@H](COC[C@H](O)CN2S(=O)(=O)c2ccc(F)cc2)O1)NCC1CCCCC1,0.0,1.9,-0.2,66.4*,-11.7,28.4*
CN(C)c1ccc(N=Cc2cccn2C)cc1,0.0,8.8,1.1,15.1,7.7,50.1*
C[C@@H]1CN([C@@H](C)CO)C(=O)c2cc(NC(=O)c3ccncc3)ccc2O[C@H]1CN(C)C(=O)Nc1ccc(F)cc1,-0.8,4.0,0.1,-5.8,0.9,-0.9
O=S(=O)(O)c1cc(Cl)cc(N=Nc2ccc(O)cc2O)c1O,0.0,·,76.8*,-155.2,12.6,10.0
CCCCC1(c2ccc(F)cc2)NC(=O)N(CC(=O)N2CCN(C(=O)c3ccco3)CC2)C1=O (stereo not given),0.0,-8.5,46.2*,-16.6,4.0,-0.4
CC1(C)Cc2c(C#N)c(N)n(-c3ccccc3)c(=S)c2CO1,-0.1,-19.9,14.1,-17.8,-2.4,0.6

# Screening data as filed in PubChem BioAssay.
